AF4-AF9 inh – inhibitors of AF4 peptide binding to AF9, primary screen, biochemical, AlphaScreen, biotin-AF4 peptide, FLAG-AF9, single point; AID 651704, 2012; actives 0.47% (n = 350,000); Protein AF-9 (Homo sapiens), P42568; inhibition, % at 10 µM;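 active means every replicate reaching a set inhibition limit, whatever the replicate mean, cut at about 25% in these data; inconclusive means mean inhibition reaches that limit but some replicates miss it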;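 further: 0% = plate neutral control median and 100% = total signal loss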
Target sequence (P42568 whole entry, looked up): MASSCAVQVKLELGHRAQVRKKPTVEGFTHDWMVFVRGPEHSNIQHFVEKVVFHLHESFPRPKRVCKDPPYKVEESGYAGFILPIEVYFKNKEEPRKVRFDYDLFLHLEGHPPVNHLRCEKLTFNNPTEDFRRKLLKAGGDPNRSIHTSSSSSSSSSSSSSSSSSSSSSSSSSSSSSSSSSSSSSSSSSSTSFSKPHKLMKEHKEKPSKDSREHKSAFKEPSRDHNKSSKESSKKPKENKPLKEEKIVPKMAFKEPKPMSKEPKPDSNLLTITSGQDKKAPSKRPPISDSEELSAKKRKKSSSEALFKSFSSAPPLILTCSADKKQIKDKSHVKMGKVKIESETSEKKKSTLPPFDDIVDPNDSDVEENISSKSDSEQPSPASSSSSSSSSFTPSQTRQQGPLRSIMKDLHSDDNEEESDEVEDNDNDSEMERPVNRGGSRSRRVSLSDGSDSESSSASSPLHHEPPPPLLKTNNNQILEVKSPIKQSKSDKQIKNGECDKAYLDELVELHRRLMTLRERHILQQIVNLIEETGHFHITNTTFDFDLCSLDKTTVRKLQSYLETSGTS
XiGFP reactiv – activators of inactive X chromosome reactivation, primary screen, imaging, XiGFP fibroblasts, GFP high-content imaging, set 2. XiGFP mouse fibroblasts, % GFP-positive cells imaging, 3 d; cells co-treated with 5-aza-dC sensitizer; scaled so ellipticine positive control = 100%. activation, % at 7.58 µM. actives 0.055% (n = 360,000);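 active means mean normalized replicate activation at least 10% and every replicate at or above 10%; inconclusive means only one of the two criteria met; inactive means mean below 10% and not all replicates reach 10%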;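 further: 0% = median of on-plate neutral control wells and 100% = ellipticine 6 µM median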
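System: XiGFP fibroblasts, SV40-immortalized. Medium: DMEM plus 5-aza-dC sensitizer. Doses: single point. Timing: 3 d treatment, 15 min room-temperature fixation. Control set: ellipticine 6 µM.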
EWS-Fli inh – EWS/Fli-driven NR0B1 reporter inhibitors, primary screen, A673 cells, NR0B1 luciferase, luminescence, MLPCN library; AID 651661, 2012; viability-normalised; inhibition, % at 12.6 µM; actives 0.67% (n = 350,000);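 active means mean inhibition of at least 50% after viability correction, with every replicate also passing that limit; inconclusive means mean reaches 50% but only one of two replicates passes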;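 further: firefly luciferase signal divided by Alamar Blue viability fluorescence both relative to DMSO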
PAX8 inh HTS – inhibitors of PAX8-driven TPO luciferase reporter, primary screen, RMG-I cells, single concentration; actives 1.2% (n = 360,000); AID 652154, 2013; SteadyGlo, 24 h; inhibition, % at 12.6 µM;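 active means mean replicate inhibition at least 60% with every replicate also reaching 60%; inconclusive means only one of the two criteria is met; inactive means mean below 60% and not all replicates reaching 60%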;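 further: luciferase light reporting Pax8 driven TPO promoter activity; plate controls were median of neutral control wells for no effect and mitoxantrone controls for full effect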
PGC1a acetyl inh – inhibitors of PGC1a acetylation signal, primary screen, cell-based, U2OS, AlphaScreen, inhibitor mode; actives 0.17% (n = 350,000); AlphaScreen anti-acetyl-lysine; with virally co-expressed GCN5 acetyltransferase; inhibition, % at 15.6 µM;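 active means every replicate shows inhibition of at least 40%; inconclusive means mean inhibition at least 40% but some replicate below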;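 further: 0% = neutral control wells and 100% = positive control wells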
GSIS activator – GLuc luminescence reporter in INS-1E cells, primary screen for activators of glucose-dependent secretion of insulin; INS-1E GLuc reporter insulin secretion, 2-3 h; activation, % at 16.6 µM; actives 0.61% (n = 370,000);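 active means lowest replicate activation of at least 40%, so every replicate reaches that level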;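 further: 0% = median of neutral control wells and 100% = median of IBMX positive control wells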
* marks the source's active call; other numbers are inactive results. An excerpt weighted towards active compounds, which were near 2.1% of everything screened.

Results for CCCN(C)C[C@@H]1Oc2cc(C#Cc3ccncc3)ccc2S(=O)(=O)N([C@@H](C)CO)C[C@@H]1C ?
AF4-AF9 inh: -1; XiGFP reactiv: 0; EWS-Fli inh: 23; PGC1a acetyl inh: -7; GSIS activator: 5

Results for C[C@H]1CCCCO[C@@H](CN(C)S(=O)(=O)c2ccc(F)cc2)[C@@H](C)CN([C@@H](C)CO)C(=O)c2cc(NS(=O)(=O)c3ccc(Cl)cc3)ccc2O1 ?
AF4-AF9 inh: 0; XiGFP reactiv: 0; EWS-Fli inh: -4; PAX8 inh HTS: 69*; PGC1a acetyl inh: -2; GSIS activator: 16

How did CCOC(=O)c1cc2sccc2n1CC(=O)Nc1ccc(OC)cc1OC do in these assays?
AF4-AF9 inh: -47; EWS-Fli inh: 7; PGC1a acetyl inh: 2; GSIS activator: -13

Results for Cc1ccc(S(=O)(=O)N(C)C[C@@H]2Oc3ccc(N(C)C)cc3CC(=O)N([C@H](C)CO)C[C@@H]2C)cc1 ?
AF4-AF9 inh: 0; XiGFP reactiv: 0; EWS-Fli inh: -20; PAX8 inh HTS: -1; PGC1a acetyl inh: 3; GSIS activator: -3

How did CCCCC(=O)Nc1ccc(NC(=O)c2cccs2)cn1 do in these assays?
PGC1a acetyl inh: 49*; GSIS activator: 12

How did CC1CCN(c2ccc(-c3cccc(NC(=O)C(F)(F)F)c3)nn2)CC1 do in these assays?
AF4-AF9 inh: -10; XiGFP reactiv: 0; PAX8 inh HTS: 94*; GSIS activator: -9

How did N#C/C(=C/c1ccc(N2CCCCC2)o1)C(=O)Nc1ccc2ccccc2c1 do in these assays?
AF4-AF9 inh: 0; XiGFP reactiv: 109*; EWS-Fli inh: -90; PAX8 inh HTS: -97; GSIS activator: 7

How did Cc1ccccc1N=C1SC(CC(=O)Nc2ccc3ccccc3c2)C(=O)N1Cc1ccccn1 (centres undefined) do in these assays?
XiGFP reactiv: 0; PAX8 inh HTS: 26; PGC1a acetyl inh: 7; GSIS activator: -22

How did N#Cc1cccc(-c2ccc(C3[C@@H]4CN(C(=O)Nc5ccc6c(c5)OCO6)C[C@H]3N4)cc2)c1 (some centres undefined) do in these assays?
AF4-AF9 inh: 13; XiGFP reactiv: 1; EWS-Fli inh: 1; PAX8 inh HTS: -1; PGC1a acetyl inh: -10; GSIS activator: -37

What do the screens show for `CCOc1ccc2ccccc2c1/C=N\NC(=O)OC`?
AF4-AF9 inh: -14; XiGFP reactiv: 0; EWS-Fli inh: -4; PAX8 inh HTS: 141*; PGC1a acetyl inh: 4; GSIS activator: 0

What do the screens show for `CC(C)CCOP(=O)(c1ccccc1)c1ccccc1`?
GSIS activator: 64*

What do the screens show for `O=C(Nc1cccc(-c2csc(Nc3ccc(Cl)cc3)n2)c1)c1cc([N+](=O)[O-])cc(C(F)(F)F)c1`?
AF4-AF9 inh: 2; XiGFP reactiv: 0; EWS-Fli inh: 1; PAX8 inh HTS: 79*; PGC1a acetyl inh: -20; GSIS activator: 8

What do the screens show for `CCOC(=O)c1c(CSC(=N)N)n(-c2ccc(Br)cc2)c2cc(Br)c(OC(C)=O)cc12`?
XiGFP reactiv: 0; PAX8 inh HTS: -19; PGC1a acetyl inh: -9; GSIS activator: 7

How did Cc1nn(C)c(C)c1/C=N/NC(=O)C(C)(C)Oc1ccc(Cl)cc1 do in these assays?
AF4-AF9 inh: -25; EWS-Fli inh: 4; PGC1a acetyl inh: -16; GSIS activator: 5

Results for C#CCOCCOCCOCCNc1nc(N2CCN(C(=O)CCCCCCCCCCNC(=O)[C@H](CCCCN)n3cc(CCO)nn3)CC2)nc(N2CCN(C(=O)CCCCCCCCCCNC(=O)[C@H](CCCCN)n3cc(CCCC(=O)O)nn3)CC2)n1 ?
AF4-AF9 inh: 55*; XiGFP reactiv: 0; EWS-Fli inh: -13; PAX8 inh HTS: -7; PGC1a acetyl inh: 6

How did Cc1noc(C)c1S(=O)(=O)N(C)C[C@H]1OCCCC[C@H](C)Oc2ccc(NS(=O)(=O)c3ccccc3)cc2C(=O)N([C@H](C)CO)C[C@H]1C do in these assays?
AF4-AF9 inh: 0; XiGFP reactiv: 0; EWS-Fli inh: -5; PAX8 inh HTS: 19; PGC1a acetyl inh: -6; GSIS activator: -14

What do the screens show for `O=C(COc1ccccc1Cl)NCc1ccccc1`?
AF4-AF9 inh: 2; XiGFP reactiv: 0; EWS-Fli inh: -34; PAX8 inh HTS: -4; PGC1a acetyl inh: 5; GSIS activator: 6

How did CNC[C@H]1Oc2ccc(NS(=O)(=O)c3c(C)noc3C)cc2CC(=O)N([C@H](C)CO)C[C@@H]1C do in these assays?
AF4-AF9 inh: -3; XiGFP reactiv: 0; EWS-Fli inh: -6; PAX8 inh HTS: -12; PGC1a acetyl inh: 10; GSIS activator: 1

Results for CCCNC(=O)N[C@H]1C=C[C@@H](CC(=O)NC2CCC2)O[C@@H]1CO ?
AF4-AF9 inh: -1; XiGFP reactiv: 0; EWS-Fli inh: -2; PAX8 inh HTS: -1; PGC1a acetyl inh: 23; GSIS activator: 1

What do the screens show for `C[C@H]1COCc2cn(nn2)CC[C@@H](Cc2ccccc2)C(=O)N1`?
XiGFP reactiv: 0; GSIS activator: 1

Results for CCc1ccc2nc(SCC(=O)Nc3ccccc3N3CCOCC3)c(C#N)cc2c1 ?
AF4-AF9 inh: 5; XiGFP reactiv: -1; EWS-Fli inh: 59*; PAX8 inh HTS: 37; PGC1a acetyl inh: 1; GSIS activator: 15

Results for CCOC(=O)C1=c2/c(=C/c3ccncc3)c(N)c(C(=O)OC)n2C(=O)C(c2ccncc2)S1 (centres undefined) ?
AF4-AF9 inh: -2; XiGFP reactiv: 116*; EWS-Fli inh: -1; PAX8 inh HTS: -6; PGC1a acetyl inh: 2; GSIS activator: 0

Results for O=C(c1[nH]c(C(F)(F)F)nc1-c1ccccc1)N1CCN(c2ccccc2)CC1 ?
AF4-AF9 inh: -2; XiGFP reactiv: 3; EWS-Fli inh: 65*; PAX8 inh HTS: 29; PGC1a acetyl inh: 0; GSIS activator: -15

How did O=C(N/N=C/c1ccccc1)c1ccco1 do in these assays?
AF4-AF9 inh: 2; XiGFP reactiv: 0; EWS-Fli inh: -50; PAX8 inh HTS: -45; PGC1a acetyl inh: 2; GSIS activator: 3

How did C[C@@H]1CCCCO[C@H](CN(C)S(=O)(=O)c2ccc(F)cc2)[C@H](C)CN([C@@H](C)CO)C(=O)c2cc(NC(=O)Nc3cccc4ccccc34)ccc2O1 do in these assays?
AF4-AF9 inh: 1; XiGFP reactiv: 0; EWS-Fli inh: 6; PAX8 inh HTS: 34; PGC1a acetyl inh: -13; GSIS activator: -4

How did Nc1ccc2ccccc2c1N=Nc1ccccc1 do in these assays?
AF4-AF9 inh: 36*; XiGFP reactiv: 1; EWS-Fli inh: -17; PAX8 inh HTS: 0; PGC1a acetyl inh: -4

Results for COc1ccc(CNC(=O)C(c2ccco2)N(Cc2ccccc2)C(=O)Cc2cccs2)cc1 (centres undefined) ?
PAX8 inh HTS: 22; PGC1a acetyl inh: -3

Compound activity: PubChem BioAssay, Broad Institute
